These results are taken from ChEMBL document CHEMBL1122890, “Resolved monophenolic 2-aminotetralins and 1,2,3,4,4a,5,6,10b-octahydrobenzo[f]quinolines: structural and stereochemical considerations for centrally acting pre- and postsynaptic dopamine-receptor agonists” (1985).

The source made the active and inactive calls. The rule behind the calls is not given here.

The test system of assay [1] is Rattus norvegicus. The assay is described as follows: Evaluated for dopa accumulation (biochemical activity) in rat limbic system; Inactive at 50 umol/kg. The assay is classed as functional, organism-based. Put shortly:
(§1)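 Male Sprague-Dawley rats, 200-300 g. Compound dissolved in saline (sometimes with a little glacial acetic acid or warming), neutral pH, given sc at 50 μmol/kg. Dopa in limbic forebrain and striatum was measured by HPLC with electrochemical detection and expressed as percent of controls.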

The test system of assay [2] is Rattus norvegicus. The assay is described as follows: Evaluated for dopa accumulation (biochemical activity) in rat striatum; Inactive at 50 umol/kg. The assay is classed as functional, organism-based. Put shortly:
as §1

The species named for assay [3] is Rattus norvegicus. Nature of the assay: Evaluated for dopa accumulation (biochemical activity) in rat striatum. The class given is functional. Put shortly:
as §1

The species named for assay [4] is Rattus norvegicus. The assay is described as follows: Evaluated for dopa accumulation (biochemical activity) in rat limbic system. The assay is classed as functional. Put shortly: as §1
In assay [5] the test system is Rattus norvegicus. The assay is described as follows: Evaluated for the dose giving a half-maximal decrease of dopa formation in the rat brain, at a dose of 310 (nmol/kg). The assay is classed as functional. Put shortly:
(§2)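 Male Sprague-Dawley rats (200-300 g) received sc doses in saline, neutral pH. Dopa was measured in each brain area by HPLC with electrochemical detection. A separate dose-response curve was built per substance and brain area from four to six dose levels (n = 3-5). The dose giving half-maximal decrease of Dopa formation was estimated from that curve. Student's t-test was used, p ≤ 0.05.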

Assay [6] deals with Rattus norvegicus. Nature of the assay: Evaluated for the dose giving a half-maximal decrease of dopa formation in the rat brain, at a dose of 213000 (nmol/kg). The assay is classed as functional. Put shortly: as §2
The subject of assay [7] is Rattus norvegicus. Nature of the assay: Evaluated for the dose giving a half-maximal decrease of dopa formation in the rat brain, at a dose of 1300 (nmol/kg). The assay is classed as functional. Put shortly:
as §2

For assay [8], the system named is Rattus norvegicus. The assay is described as follows: Evaluated for the dose giving a half-maximal decrease of dopa formation in the rat brain, at a dose of 3100 (nmol/kg). The assay is classed as functional. Put shortly: as §2
Assay [9] has as its system Rattus norvegicus. The assay is described as follows: Evaluated for the dose giving a half-maximal decrease of dopa formation in the rat brain, at a dose of 39000 (nmol/kg). The class given is functional. Put shortly: as §2
The test system of assay [10] is Rattus norvegicus. The assay is described as follows: Evaluated for the dose giving a half-maximal decrease of dopa formation in the rat brain, at a dose of 31000 (nmol/kg). The assay is classed as functional. Put shortly: as §2
Assay [11] has as its system Rattus norvegicus. Nature of the assay: Evaluated for the dose giving a half-maximal decrease of dopa formation in the rat brain, at a dose of 50000 (nmol/kg). The assay is classed as functional. Put shortly: as §2
Assay [12] has as its system Rattus norvegicus. The assay is described as follows: Evaluated for the dose giving a half-maximal decrease of dopa formation in the rat brain, at a dose of 13000 (nmol/kg). The assay is classed as functional. Put shortly:
as §2

For the compound `CCCN1CCC[C@H]2c3cccc(O)c3CC[C@H]21`, the ED50 entry in the assay with Rattus norvegicus [1] and in the assay with Rattus norvegicus [2] was “inactive” throughout.
In the case of `CN1CCc2cccc3c2[C@H]1Cc1ccc(O)c(O)c1-3` [APOMORPHINE], the values for the ED50 in the assay filed under Rattus norvegicus [3] and in the assay filed under Rattus norvegicus [4] were 0.22 µmol/kg and 0.19 µmol/kg, respectively.
The like results for `CCCN(CCC)[C@H]1CCc2ccc(O)cc2C1` were, in that order, 2.4 µmol/kg and 1.9 µmol/kg.
As to `CCCN(CCC)[C@H]1CCc2c(O)cccc2C1.Cl`, the ED50 in the assay listed under Rattus norvegicus [3] and in the assay filed under Rattus norvegicus [4] was 0.0037 µmol/kg in each case. In the assay with Rattus norvegicus [5], this compound yielded an Accumulation counts below 155 Counts.
As to `CCCN1CCC[C@@H](c2cccc(O)c2)C1.Cl` [PRECLAMOL HYDROCHLORIDE], the ED50 (commonly the midpoint of the dose-response relation) worked out at 1.7 µmol/kg in the assay filed under Rattus norvegicus [3] and 0.8 µmol/kg in the assay listed under Rattus norvegicus [4]. The Accumulation counts in the assay on Rattus norvegicus [6] stood at 12.
For `CCCN1CCC[C@H]2c3cccc(O)c3CC[C@@H]21`, the ED50 in the assay listed under Rattus norvegicus [3] and in the assay filed under Rattus norvegicus [4] was 0.014 µmol/kg each time. The Accumulation counts with Rattus norvegicus [7] is given as below 62 Counts; in the assay on Rattus norvegicus [8], below 78 Counts.
In the case of `CCCN(CCC)[C@@H]1CCc2c(O)cccc2C1.Cl`, the ED50 in the assay listed under Rattus norvegicus [3] came to 0.65 µmol/kg; in the assay filed under Rattus norvegicus [4], 0.41 µmol/kg. For the same compound, the Accumulation counts in the assay on Rattus norvegicus [9] is reported as below 43.
As to `CCCN1CCC[C@@H]2c3cccc(O)c3CC[C@H]21`, the ED50 in the assay filed under Rattus norvegicus [3] worked out at 0.41 µmol/kg; in the assay filed under Rattus norvegicus [4] it was 0.32 µmol/kg. Further, the ED50 entry in the assay with Rattus norvegicus [1] and with Rattus norvegicus [2] was “inactive” throughout. Further, the Accumulation counts in the assay on Rattus norvegicus [10] is given as below 138 Counts; in the assay with Rattus norvegicus [11], 31; with Rattus norvegicus [8] it was below 59 Counts.
Consider `Br.CCCCN1CCCC2c3cc(O)ccc3CC[C@H]21` (some centres undefined), for which the ED50 result in the assay on Rattus norvegicus [1] and in the assay on Rattus norvegicus [2] was “inactive” in each case. Also, the Accumulation counts with Rattus norvegicus [11] is given as below 75.
As to `CCCN(CCC)[C@@H]1CCc2ccc(O)cc2C1`, the figures for the ED50 in the assay listed under Rattus norvegicus [3] and in the assay filed under Rattus norvegicus [4] were 0.011 µmol/kg and 0.0095 µmol/kg, respectively.
In the case of `CCCN1CCC[C@H](c2cccc(O)c2)C1.Cl`, the figures for the ED50 in the assay filed under Rattus norvegicus [3] and in the assay listed under Rattus norvegicus [4] were 1.3 µmol/kg and 1 µmol/kg, respectively. The same compound yielded an Accumulation counts in the assay with Rattus norvegicus [12] of 78.
